Fewer inactive variants are shown than the library holds.

B1: tRNA (parent)
chain: GUUCCGUUGGCGUAAUGGUAACGCGUCUCCCUCCUAAGGAGAAGACUGCGGGUUCGAGUCCCGUACGGAACG

The variants in the series derive from B1. The series can be described thus: yeast fitness relative to wild type (ratio to wild type); higher = fitter; tRNA-Arg(CCU), competitive growth, 37 C, YPD. The procedure, abridged: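 Start and end populations of a pooled competition were compared by 100-nucleotide paired-end sequencing of gene amplicons. The Saccharomyces cerevisiae strains carried tRNA-Arg(CCU) gene variants at the native genomic locus, synthesised with a 3% per-site mutation rate at 69 sites, and competed in YPD at 37°C for 24 hours in six parallel replicates. Darwinian fitness relative to wild type was based on the change in genotype frequencies. Genotypes required ≥ 100 starting reads, and estimates < 0.5 were set to 0.5.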
As to GUUCCGUUGGCGUAAUGGUAACGCGUCUCCCUCCUAUGGAGAAGACUCCGGGUUCGAGUCCCGUACGGAACG [A37U G48C], the yeast fitness is 0.674. To GUUCCGGUGGCGUAAUGGUAACGCGUCUCCCUCCUAAGGAGAGGACUGCGGGUUCGAGUCCCGUACGGAACG [U7G A43G] belongs 0.806; to GUUCCGUUGGCGUGAUGGUAACGGGUCUCCUUCCUAAGGAGAAGACUGCGGGUUAGAGUCACGUACGGAACG [A14G C24G C31U C55A C61A], no more than 0.5. To GUUCCAUUGGCGUAAUGGUAACGUGUCUCCCGCCUAAGGUGAAGACUGCGGGUUCGAGUCCCGUACGGAACG [G6A C24U U32G A40U] belongs no more than 0.5; to GUUCUGUUGGCGUAAUGGUAACGCGUCUCCCUCCUAAGGAGAAGUGUGCGGGUUCGAGUACCGUACGGAACG [C5U A45U C46G C60A], 0.597; to GUUCCGUUGGCGUAAUGGUAACGCGUUUCCCUCCAAAGGAGAAGACUGCGGGUUCGAGUCCCGUACGGAACG [C27U U35A], 0.771.

Regarding GUUCCGUUGGCGUAAUGGUAACGCGUCUCCCUGCCAAGGAGAAGACUGCGGGUUCGAGUCCCGUACGGAACG [C33G U35C], the yeast fitness turned out to be 0.603.

With GUUCCGUUGGCGUAAUGGCAACGCGUCUCCCUCUUAAGGAGAUGACUGCGGGUUCGAGUCCCAUACGGACCG [U19C C34U A43U G63A A70C], the yeast fitness is no more than 0.5.

For GUUCGGUUGGCGUAAUGGUAACGCGUCUCCCACCUAAGGAGAAGACUGCGGGUUCGAGUCCCGUACGGAACG [C5G U32A], the yeast fitness was determined as 0.678.

For the variant GUUCCGGUGGCGUAAUGGUAUCGCGUCUACCUCCUAAGGAGAAGACUGCGGGUUAGAGUCCCGUACGGAACG [U7G A21U C29A C55A], the yeast fitness was 0.604.

As to GUUCCGUUGGCGUUAUGGUACCGCGUCUCCCUCCUCAGGAGAAGACUGAGGGUUCGAGUCCCGUACGCAACG [A14U A21C A36C C49A G68C], the yeast fitness is no more than 0.5.

Consider GUUACGUUGGCGUAAUGGUAACGCGUCUCACUCCUACGGAGAAGACUGCGGGUUCGAGUCCCGUACGGAACG [C4A C30A A37C], for which the yeast fitness was no more than 0.5. Regarding GUUCCGUUGGCGUAAUGGUAACGCGUCUGCAUCCCAAGGAGAAGACUGCGGGUUCGAGUCCCGUACAGAACG [C29G C31A U35C G67A], the yeast fitness is no more than 0.5. With GCUCCGUUGGCGUAAUGGUAACGCGUCUCCAUCCUAAGGAGAAGACUGCGGGUUCGAGUCCCGUACGGAUCG [U2C C31A A70U], the yeast fitness worked out at 0.76.

Take GUUCCGUUGGCGUAAUGGUAACGCGUCUCCCUCCUAAGGAGAAGACUGCGGGUGCGAAUCCCGUACGGAACG [U54G G58A]: the yeast fitness worked out at 0.544.

Consider GUUCCGUUGGCGCAAUGGUAACGCGUCUGCCUCCUGAGGAAAAGACUCCGGGUUCGUGUCCCGUACGGAACG [U13C C29G A36G G41A G48C A57U], for which the yeast fitness was no more than 0.5. In the case of GGUCCGUUGGCGUAAUGGUAACGCGUCUCCCUCCUAAGGAGAAGAGUGCGGAUUCGAGUCCCGUACGGAACG [U2G C46G G52A], the yeast fitness was no more than 0.5.

As to GUUCCGUUGGCGUAAUGGUAACGCGUCUCCCUCCUAAGAAGAAGACUGCGGCUUCGAGUCCCGUACGGAACG [G39A G52C], the yeast fitness amounted to 0.612. As for GUUGCGUUGGCGUAAUGGUAACGCGUAUCCCUCCUAAGGAGAUGACUGCGGGUUCGAGUCCCGUACGGAACG [C4G C27A A43U], the figure is no more than 0.5; as for GUUCCGUUGGCGUAAUGGUAAAGCGUCUCCCUCCUAAGGAGAAGAAUGCGGGUUCGAGUCCCGUUCGGAACG [C22A C46A A65U], 0.687; as for GUUCCGUUGGCGUAAUGGUAACGCGUCUCCCUCCUAAGGAGAAGGCUGUGGGUUGGAGUCGCGUACGGAACG [A45G C49U C55G C61G], 0.732. As for GUUCCGAUGGCGUAAUGGUAACGCGUCUCCCUCCUAAGAAGAAGGCGGCGGGUUCGAGUCCCGUACGGAACG [U7A G39A A45G U47G], the figure is 0.623; as for GUUCAGUUGGCGUAAUGGUAACGCGUCUCCCUCCGAAGGAGAAGACUGCGGGUUCGAGUUCGGUACGGAGCG [C5A U35G C60U C62G A70G], no more than 0.5; as for GUUCCGUUGGCGUUAUAGUAACGCGUCUCCUUCCUAAGGAGAAGACUGCGGGUUCGAGUCACGUACGCAACG [A14U G17A C31U C61A G68C], no more than 0.5. To GUCCCGUUGGUGUAAUGGUAACGCGUCUUCCUCCUAAGGAGAAGACUGCGGGUUCGAGUCCCGUACAGAUCG [U3C C11U C29U G67A A70U] belongs no more than 0.5; to GUUCCGUUAGCGUAAUGGUAAUGCGACUCCCUCCUAAGGAGAUGACUGCGGGUUCGAGUCCCGUUCGGAACG [G9A C22U U26A A43U A65U], no more than 0.5; to GUUCCGUUGGCGUAAUGGUAACGCGUCUCCCUCCUAAGGAGAAGCCUGCGGGUUCGAGUUCCGUACGGAGCG [A45C C60U A70G], 0.683. GUUCCGUUUGCGUAAUGGUAACGCGUUUACCUCCUAAGGAGAAGACUGCGGGUUCGAGUCCCGUACGGUACG [G9U C27U C29A A69U]: the yeast fitness is no more than 0.5.

On to GCUCCGUUGGCGUACUGGCAAGGCGUCUCCCUCCUAAGGAGAAGACUGCGGGUUCGAGCGCCGUACGGAACG [U2C A15C U19C C22G U59C C60G], for which the yeast fitness was no more than 0.5. As for GUUCCGUUGCCGUAAUGGUAACGAGUCUCCCUGCUAAGGGGGAGACUGCGGGUUCGAGUCCCGUACGGAACG [G10C C24A C33G A40G A42G], the figure is no more than 0.5; as for GUUCCGCUGGCGUAAUGGUAACGCGUCACCUUCCUAAGGAGAAGACUGCGGGUUGGAGUCCCGUAUGGAACG [U7C U28A C31U C55G C66U], no more than 0.5.

Turning to GUUCCGUUGGCAUAAUGGUAACGCGUCUCCCUCCUAAGGAAAAGACUGCAGGUUCGAGUCCCGUACGGAACG [G12A G41A G50A], the yeast fitness is no more than 0.5. To GUUCCGUUGGCCUAAUGGUAACGCGUCUCCCCCCUACGGAGAAGGCUGCGGGUUCGCGUCCCGUACGGAACG [G12C U32C A37C A45G A57C] belongs no more than 0.5. As for GUUCCGUUGGCAUAAUGGUAAAGAGUCUCCCUCCUAAGGAGAAGACUGCGGGUUCGAGUCCCGUUCGGAACG [G12A C22A C24A A65U], the figure is no more than 0.5; as for GUUCCGUUGGCGUAAUGGUAACGUGUCUCCCUCCUAAGGAGAAGACUGCAGGUUCGAGUCCCGUACGGACCG [C24U G50A A70C], 0.658; as for GUUCUGUUGGCGUAGUGGUGACGCGUGUCCCUUCUAAGGAGAAGACUGCGGGUUCGAGUCCCAUACGGAACG [C5U A15G A20G C27G C33U G63A], no more than 0.5. As for GUUCCGUUGGCGUAAUGGUAAAGCGUCUCCCUCCUAAGGAGAAGACUCCGAGUUAGAGUCCCGUAAGGAACG [C22A G48C G51A C55A C66A], the figure is no more than 0.5.

The values above are taken from the RNAGym collection of RNA variant scans (doi:10.1126/science.aae0568).
